# Test results published in ChEMBL document CHEMBL1137663, “Evaluation of tigecycline penetration into colon wall tissue and epithelial lining fluid using a population pharmacokinetic model and Monte Carlo simulation” (Antimicrob Agents Chemother, 2007).
# How the values were obtained:
# [1] = Volume of distribution in human colon wall tissue; format: ADME, organism-based
# Summary of the method: (§1)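 Serum, ELF and colon wall concentrations were fitted simultaneously in BigNPAG. One specific-volume term estimated all tissue compartment volumes. Individual Bayesian estimates were obtained with the population-of-one utility.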
# [2] = Penetration ratio, ratio of AUC (0 to 24 hrs) for human colon wall tissue to AUC (0 to 24 hrs) for human serum at 75th AUC percentile curve; format: ADME
# Summary of the method: (§2)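 Penetration was expressed as steady-state tissue (colon wall or ELF) AUC0-24 divided by serum AUC0-24. AUCs came from the population model, by direct simulation with the mean parameter vector and by Monte Carlo simulation using the parameter distribution.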
# [3] = Penetration ratio, ratio of AUC (0 to 24 hrs) for human epithelial lining fluid to AUC (0 to 24 hrs) for human serum at 95th AUC percentile curve; format: ADME, tissue-based; summary of the method: as §2
# [4] = AUC (0 to 24 hrs) in human epithelial lining fluid at 95th AUC percentile curve; format: ADME, tissue-based; set-up: time < 24 hr
# Summary of the method: (§3)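 Study 1: 100-mg i.v. loading dose, then 50 mg i.v. every 12 h through day 4 (seven 30-min infusions). Drug was measured in BAL fluid by LC-MS/MS. ELF concentration was derived by urea dilution, using BAL and serum urea drawn at bronchoscopy. Values were comodeled with serum data in a population model, and Monte Carlo simulation gave steady-state AUC0-24 percentiles.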
# [5] = AUC (0 to 24 hrs) in human epithelial lining fluid at 25th AUC percentile curve; format: ADME, tissue-based; set-up: time < 24 hr; summary of the method: as §3
# [6] = AUC (0 to 24 hrs) in human colon wall tissue at 50th AUC percentile curve; format: ADME, tissue-based; set-up: time < 24 hr
# Summary of the method: (§4)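 Study 2: a single 100-mg i.v. dose was infused over about 30 min. Colon wall was collected about 4, 8, 12 or 24 h after the infusion started. Tissue (0.20-g aliquot) was homogenized with deuterated internal standard in acetonitrile, then assayed by LC-MS/MS. Data were comodeled with serum from all five studies in BigNPAG. Monte Carlo simulation gave steady-state AUC0-24 percentiles.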
# [7] = AUC (0 to 24 hrs) in human serum at 50th AUC percentile curve; format: ADME, cell-free; set-up: time < 24 hr
# Summary of the method: (§5)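 Serum came from five studies. Study 1: serial samples over 24 h after the last of seven i.v. doses. Study 2: samples after a single 100-mg infusion. Studies 3-5: patients on 100 mg then 50 mg q12h for 5-14 days, sampled predose, at end of infusion, and at 3 and 6 h. Assay was LC-MS/MS. Population modeling plus Monte Carlo simulation gave steady-state AUC0-24 percentiles.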
# [8] = Protein binding in human serum; format: ADME, cell-free; details: read-out: PB (converted)
# [9] = Penetration ratio, ratio of AUC (0 to 24 hrs) for human epithelial lining fluid to AUC (0 to 24 hrs) for human serum at 25th AUC percentile curve; format: ADME, tissue-based; summary of the method: as §2
# [10] = Penetration ratio, ratio of AUC (0 to 24 hrs) for human colon wall tissue to AUC (0 to 24 hrs) for human serum at 5th AUC percentile curve; format: ADME; summary of the method: as §2
# [11] = AUC (0 to 24 hrs) in human epithelial lining fluid at 50th AUC percentile curve; format: ADME, tissue-based; set-up: time < 24 hr; summary of the method: as §3
# [12] = Volume of distribution in human serum; format: ADME, organism-based; summary of the method: as §1
# [13] = Penetration ratio, ratio of AUC (0 to 24 hrs) for human epithelial lining fluid to AUC (0 to 24 hrs) for human serum at 75th AUC percentile curve; format: ADME, tissue-based; summary of the method: as §2
# [14] = Penetration ratio, ratio of AUC (0 to 24 hrs) for human epithelial lining fluid to AUC (0 to 24 hrs) for human serum at 50th AUC percentile curve; format: ADME, tissue-based; summary of the method: as §2
# [15] = AUC (0 to 24 hrs) in human serum at 95th AUC percentile curve; format: ADME, cell-free; set-up: time < 24 hr; summary of the method: as §5
# [16] = AUC (0 to 24 hrs) in human epithelial lining fluid at 5th AUC percentile curve; format: ADME, tissue-based; set-up: time < 24 hr; summary of the method: as §3
# [17] = AUC (0 to 24 hrs) in human serum at 75th AUC percentile curve; format: ADME, cell-free; set-up: time < 24 hr; summary of the method: as §5
# [18] = Penetration ratio, ratio of AUC (0 to 24 hrs) for human colon wall tissue to AUC (0 to 24 hrs) for human serum at 50th AUC percentile curve; format: ADME; summary of the method: as §2
# [19] = Volume of distribution in human lung; format: ADME, organism-based; summary of the method: as §1
# [20] = Penetration ratio, ratio of AUC (0 to 24 hrs) for human epithelial lining fluid to AUC (0 to 24 hrs) for human serum at 5th AUC percentile curve; format: ADME, tissue-based; summary of the method: as §2
# [21] = AUC (0 to 24 hrs) in human serum at 5th AUC percentile curve; format: ADME, cell-free; set-up: time < 24 hr; summary of the method: as §5
# [22] = AUC (0 to 24 hrs) in human serum at 25th AUC percentile curve; format: ADME, cell-free; set-up: time < 24 hr; summary of the method: as §5
# [23] = Penetration ratio, ratio of AUC (0 to 24 hrs) for human colon wall tissue to AUC (0 to 24 hrs) for human serum at 25th AUC percentile curve; format: ADME; summary of the method: as §2
# [24] = AUC (0 to 24 hrs) in human colon wall tissue at 25th AUC percentile curve; format: ADME, tissue-based; set-up: time < 24 hr; summary of the method: as §4
# [25] = Penetration ratio, ratio of AUC (0 to 24 hrs) for human colon wall tissue to AUC (0 to 24 hrs) for human serum at 95th AUC percentile curve; format: ADME; summary of the method: as §2
# [26] = AUC (0 to 24 hrs) in human colon wall tissue at 5th AUC percentile curve; format: ADME, tissue-based; set-up: time < 24 hr; summary of the method: as §4
# [27] = AUC (0 to 24 hrs) in human epithelial lining fluid at 75th AUC percentile curve; format: ADME, tissue-based; set-up: time < 24 hr; summary of the method: as §3
# [28] = AUC (0 to 24 hrs) in human colon wall tissue at 75th AUC percentile curve; format: ADME, tissue-based; set-up: time < 24 hr; summary of the method: as §4
# [29] = Clearance in human serum; format: ADME, organism-based; summary of the method: as §1
# [30] = AUC (0 to 24 hrs) in human colon wall tissue at 95th AUC percentile curve; format: ADME, tissue-based; set-up: time < 24 hr; summary of the method: as §4
structure (smiles),measurement,setting,value
CN(C)c1cc(NC(=O)CNC(C)(C)C)c(O)c2c1C[C@H]1C[C@H]3[C@H](N(C)C)C(O)=C(C(N)=O)C(=O)[C@@]3(O)C(O)=C1C2=O [TIGECYCLINE],Vd,[1],50.5 L
same,Kp,[2],3.91
same,Kp,[3],5.23
same,AUC(0-t) at 24 h,[4],32.4 µg·h/mL
same,AUC(0-t) at 24 h,[5],5.19 µg·h/mL
same,AUC(0-t) at 24 h,[6],15.6 µg·h/mL
same,AUC(0-t) at 24 h,[7],6.16 µg·h/mL
same,fraction unbound,[8],0.29
same,Kp,[9],0.823
same,Kp,[10],0.16
same,AUC(0-t) at 24 h,[11],9.03 µg·h/mL
same,Vd,[12],30.9 L
same,Kp,[13],2.45
same,Kp,[14],1.15
same,AUC(0-t) at 24 h,[15],18.5 µg·h/mL
same,AUC(0-t) at 24 h,[16],4.3 µg·h/mL
same,AUC(0-t) at 24 h,[17],8.72 µg·h/mL
same,Kp,[18],1.73
same,Vd,[19],35.2 L
same,Kp,[20],0.561
same,AUC(0-t) at 24 h,[21],4.84 µg·h/mL
same,AUC(0-t) at 24 h,[22],5.09 µg·h/mL
same,Kp,[23],0.683
same,AUC(0-t) at 24 h,[24],6.44 µg·h/mL
same,Kp,[25],199
same,AUC(0-t) at 24 h,[26],1.65 µg·h/mL
same,AUC(0-t) at 24 h,[27],22.3 µg·h/mL
same,AUC(0-t) at 24 h,[28],30.4 µg·h/mL
same,clearance,[29],243 mL/min
same,AUC(0-t) at 24 h,[30],3370 µg·h/mL
